These results are taken from ChEMBL document CHEMBL4425151, “Design, Synthesis, and Initial Evaluation of Affinity-Based Small-Molecule Probes for Fluorescent Visualization and Specific Detection of Keap1” (J Med Chem, 2016).

Calls of active or inactive are those of the source. The calls are words filed in the database; no cut-off is given here.

Test [1] concerns the target T1, Kelch-like ECH-associated protein 1 (Homo sapiens, UniProt Q14145). As to the kind of experiment: Binding affinity to KEAP1 kelch domain in cytoplasm of human NCM460 cells at 10 uM after 10 hrs by DAPI staining based confocal microscopic analysis. In kind it is cell-based. The procedure, abridged: (§1)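 NCM460 colonic cells exposed to the FITC probe at 10 µM for 10 h, then fixed. Keap1 primary antibody applied overnight at 4 °C, then Alexa Fluor-labelled goat anti-rabbit secondary for 1 h at 37 °C. Nuclei stained with DAPI. Imaged by laser scanning confocal microscopy at excitation 570 and 340 nm for co-localization. Three separate experiments.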

The target in test [2] is T1, Kelch-like ECH-associated protein 1. Description: Inhibition of FITC-labeled 9-mer Nrf2 peptide amide binding to human KEAP1 kelch domain (322 to 609 residues) expressed in Escherichia coli Arctic(DE3) cells incubated for 30 mins by fluorescence polarization assay. For orientation: Polarisation of emitted light reports the rotation of a fluorescent probe.
Test [3] has the same target. As to the kind of experiment: Binding affinity to human KEAP1 kelch domain (322 to 609 residues) expressed in Escherichia coli Arctic(DE3) cells at 0.05 mM by isothermal titration calorimetry. The procedure, abridged: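 ITC at 25 °C. Lyophilized Keap1 Kelch domain and the FITC probe both dissolved in 10 mM HEPES pH 7.4. Nineteen 2 µL injections of 0.05 mM probe, 2.5 min apart, stirred at 750 rpm, into cell holding 0.005 mM Kelch domain. Kd obtained from a 1:1 binding model fit.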

The target is the same in test [4]. As to the kind of experiment: Binding affinity to KEAP1 kelch domain in nucleus of human NCM460 cells at 10 uM after 10 hrs by DAPI staining based confocal microscopic analysis. In kind it is cell-based. The procedure, abridged: as §1
Test [5] has the same target. As to the kind of experiment: Binding affinity to human KEAP1 kelch domain (322 to 609 residues) expressed in Escherichia coli Arctic(DE3) cells by biolayer interferometry method. The essentials:
(§2)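 Biotinylated probe immobilized on super streptavidin biosensor tips. Sequence: baseline, loading, second baseline, Keap1 Kelch domain association (kon), then dissociation (koff). Six Keap1 concentrations tested, all at 30 °C. Kinetic constants fitted from the sensorgrams, and Kd taken as koff/kon.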
In general terms: In BLI a coated tip is dipped into the sample, and binding shifts an interference pattern.

The target is the same in test [6]. Description: Binding affinity to human KEAP1 kelch domain (322 to 609 residues) expressed in Escherichia coli Arctic(DE3) cells assessed as dissociation constant by biolayer interferometry method. The procedure, abridged: as §2
For test [7] the target is unchanged. As to the kind of experiment: Binding affinity to KEAP1 kelch domain in human NCM460 cells after 2 hrs by Western blot based affinity pulldown assay. In kind it is cell-based. The procedure, abridged:
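Streptavidin magnetic beads loaded with the biotin probe (50 µg/100 µL), 30 min at 4 °C, then free sites blocked with biotin. Beads incubated with NCM460 colonic cell lysate for 2 h at 4 °C with rotation and washed with TBS. Bound protein eluted in buffer with 2% SDS at 95 °C for 5 min. Analysed by SDS-PAGE and western blot with anti-Keap1 antibody.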
(In general: In western blotting, separated proteins are transferred to a membrane and probed.)

Test [8] shares this target. Description: Binding affinity to human KEAP1 kelch domain (322 to 609 residues) expressed in Escherichia coli Arctic(DE3) cells assessed as association constant by biolayer interferometry method. The procedure, abridged:
as §2

T1 sequence (Q14145 whole entry, the tested form may be a part): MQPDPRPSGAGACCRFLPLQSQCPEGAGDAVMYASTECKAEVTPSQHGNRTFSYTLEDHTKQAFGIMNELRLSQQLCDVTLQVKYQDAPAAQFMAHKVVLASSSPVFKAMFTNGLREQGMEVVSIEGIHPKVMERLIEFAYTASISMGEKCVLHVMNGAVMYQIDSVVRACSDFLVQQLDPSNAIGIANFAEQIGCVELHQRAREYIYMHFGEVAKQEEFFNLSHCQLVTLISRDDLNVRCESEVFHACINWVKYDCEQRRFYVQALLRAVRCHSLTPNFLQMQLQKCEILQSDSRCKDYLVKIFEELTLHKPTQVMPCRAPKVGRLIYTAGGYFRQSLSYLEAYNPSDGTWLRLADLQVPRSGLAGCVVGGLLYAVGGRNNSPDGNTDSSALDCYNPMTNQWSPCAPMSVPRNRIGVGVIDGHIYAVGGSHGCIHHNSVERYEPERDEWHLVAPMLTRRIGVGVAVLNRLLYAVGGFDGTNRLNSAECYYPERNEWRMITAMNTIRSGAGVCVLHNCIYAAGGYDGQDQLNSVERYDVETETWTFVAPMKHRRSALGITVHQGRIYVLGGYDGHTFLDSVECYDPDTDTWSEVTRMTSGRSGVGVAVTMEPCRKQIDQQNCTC

Take `COc1ccc(S(=O)(=O)N(CC(=O)O)c2ccc(N(CC(=O)O)S(=O)(=O)c3ccc(NC(=O)CCCC(=O)NCCNC(=S)Nc4ccc5c(c4)C(=O)OC54c5ccc(O)cc5Oc5cc(O)ccc54)cc3)c3ccccc23)cc1`: the outcome in test [1] and in test [4] was Active. In test [2], this compound displayed a concentration for a half-maximal effect (EC50) of 14.7 nM. Moreover, the dissociation constant Kd in test [3] was determined as 29.1 nM.
Compound `COc1ccc(S(=O)(=O)N(CC(=O)O)c2ccc(N(CC(=O)O)S(=O)(=O)c3ccc(NC(=O)CCCC(=O)NCCNC(=O)CCCC[C@@H]4SC[C@@H]5NC(=O)N[C@@H]54)cc3)c3ccccc23)cc1` yielded an IC50 in test [2] of 74 nM. In addition, the Activity entry in test [5] is “Dose-dependent effect”. Also, binding in test [5] was put at a Kd of 21.6 nM. In addition, the K in test [6] stood at 1.35 ×10⁻³ /s; in test [8], 6.24 ×10⁴ /M/s. Besides, the result in test [7] was Active.
In test [2], `COc1ccc(S(=O)(=O)N(CC(=O)O)c2ccc(N(CC(=O)O)S(=O)(=O)c3ccc(NC(=O)CCCC(=O)NCCN)cc3)c3ccccc23)cc1` showed an IC50 of 30.7 nM.

For orientation: EC50 means the concentration at which the effect is half-maximal. Lower therefore signals greater potency. The term Kd denotes a measure of binding affinity in units of concentration. Low values mean higher affinity, high ones lower affinity. Usually IC50 stands for the midpoint of a concentration-inhibition curve. The low end stands for greater potency in that assay, the high end for weaker potency in that assay.
